How the values were obtained:
Format in all cases: functional
CCRF-CEM = experiment: Growth inhibition of human CCRF-CEM cells incubated for 48 hrs by sulforhodamine B assay
Outline: (§1)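 NCI-60 screen. Compounds were dosed at five concentrations spanning 10^-4 to 10^-8 M for 48 h at 37 °C. Cells were TCA-fixed, stained with 0.4% SRB and read at 515 nm against time-zero and vehicle controls. GI50 is the concentration giving a 50% reduction in net protein increase.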

HL-60(TB) = experiment: Growth inhibition of human HL-60(TB) cells incubated for 48 hrs by sulforhodamine B assay; conditions: HL-60, 48 h
Outline: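 Performed at NCI's 60-line screen. Cells grown in RPMI with 5% FBS and 2 mM L-glutamine, plated 5,000–40,000 cells/well and incubated 24 h at 37 °C before compound addition. DMSO stocks were diluted in medium with gentamicin, and five concentrations spanning 10^-4 to 10^-8 M were tested. Exposure was 48 h. Cells were fixed with TCA, stained with SRB, and read at 515 nm. GI50 taken from log dose-response curves as 50% reduction in net protein increase versus control.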

K562 = experiment: Growth inhibition of human K562 cells incubated for 48 hrs by sulforhodamine B assay; conditions: K562, 48 h; outline: as §1
MOLT-4 = experiment: Growth inhibition of human MOLT4 cells incubated for 48 hrs by sulforhodamine B assay; conditions: MOLT-4, 48 h; outline: as §1
RPMI-8226 = experiment: Growth inhibition of human RPMI8226 cells incubated for 48 hrs by sulforhodamine B assay; conditions: RPMI-8226, 48 h; outline: as §1
A549 = experiment: Growth inhibition of human A549/ATCC cells incubated for 48 hrs by sulforhodamine B assay; conditions: A549, 48 h; outline: as §1
HOP-92 = experiment: Growth inhibition of human HOP92 cells incubated for 48 hrs by sulforhodamine B assay; conditions: HOP-92, 48 h; outline: as §1
NCI-H226 = experiment: Growth inhibition of human NCI-H226 cells incubated for 48 hrs by sulforhodamine B assay; conditions: NCI-H226, 48 h; outline: as §1
NCI-H23 = experiment: Growth inhibition of human NCI-H23 cells incubated for 48 hrs by sulforhodamine B assay; conditions: NCI-H23, 48 h; outline: as §1
NCI-H322M = experiment: Growth inhibition of human NCI-H322M cells incubated for 48 hrs by sulforhodamine B assay; outline: as §1
NCI-H460 = experiment: Growth inhibition of human NCI-H460 cells incubated for 48 hrs by sulforhodamine B assay; conditions: NCI-H460, 48 h; outline: as §1
HCC 2998 = experiment: Growth inhibition of human HCC2998 cells incubated for 48 hrs by sulforhodamine B assay; conditions: HCC 2998, 48 h; outline: as §1
HCT-116 = experiment: Growth inhibition of human HCT116 cells incubated for 48 hrs by sulforhodamine B assay; conditions: HCT-116, 48 h; outline: as §1
HCT-15 = experiment: Growth inhibition of human HCT15 cells incubated for 48 hrs by sulforhodamine B assay; conditions: HCT-15, 48 h; outline: as §1
HT-29 = experiment: Growth inhibition of human HT-29 cells incubated for 48 hrs by sulforhodamine B assay; conditions: HT-29, 48 h; outline: as §1
KM12 = experiment: Growth inhibition of human KM12 cells incubated for 48 hrs by sulforhodamine B assay; conditions: KM12, 48 h; outline: as §1
SW-620 = experiment: Growth inhibition of human SW620 cells incubated for 48 hrs by sulforhodamine B assay; conditions: SW-620, 48 h
Outline: (§2)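 NCI-60 screen run at NCI. Cells grown in RPMI medium with 5% FBS and 2 mM L-glutamine, plated at 5,000–40,000 cells/well, and preincubated 24 h at 37 °C. Time-zero plates were TCA-fixed. Compounds came from DMSO stocks and were tested at five concentrations from 10^-4 to 10^-8 M for 48 h. Cells were then TCA-fixed, stained with 0.4% SRB, and OD read at 515 nm. GI50 is the concentration giving a 50% reduction in net protein increase versus control.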

SF-268 = experiment: Growth inhibition of human SF268 cells incubated for 48 hrs by sulforhodamine B assay; conditions: SF-268, 48 h; outline: as §1
SF-295 = experiment: Growth inhibition of human SF295 cells incubated for 48 hrs by sulforhodamine B assay; conditions: SF-295, 48 h; outline: as §1
SF-539 = experiment: Growth inhibition of human SF539 cells incubated for 48 hrs by sulforhodamine B assay; conditions: SF-539, 48 h; outline: as §1
SNB-19 = experiment: Growth inhibition of human SNB19 cells incubated for 48 hrs by sulforhodamine B assay; conditions: SNB-19, 48 h; outline: as §2
U-251 = experiment: Growth inhibition of human U251 cells incubated for 48 hrs by sulforhodamine B assay; conditions: U-251, 48 h; outline: as §2
LOX IMVI = experiment: Growth inhibition of human LOXIMVI cells incubated for 48 hrs by sulforhodamine B assay; outline: as §1
Malme-3M = experiment: Growth inhibition of human MALME-3M cells incubated for 48 hrs by sulforhodamine B assay; outline: as §1
SK-MEL-28 = experiment: Growth inhibition of human SK-MEL-28 cells incubated for 48 hrs by sulforhodamine B assay; conditions: SK-MEL-28, 48 h; outline: as §1
UACC-257 = experiment: Growth inhibition of human UACC257 cells incubated for 48 hrs by sulforhodamine B assay; conditions: UACC-257, 48 h; outline: as §2
UACC-62 = experiment: Growth inhibition of human UACC62 cells incubated for 48 hrs by sulforhodamine B assay; conditions: UACC-62, 48 h; outline: as §2
OVCAR-5 = experiment: Growth inhibition of human OVCAR5 cells incubated for 48 hrs by sulforhodamine B assay; conditions: OVCAR-5, 48 h; outline: as §1
OVCAR-8 = experiment: Growth inhibition of human OVCAR8 cells incubated for 48 hrs by sulforhodamine B assay; conditions: OVCAR-8, 48 h; outline: as §1
NCI/ADR-RES = experiment: Growth inhibition of human NCI/ADR-RES cells incubated for 48 hrs by sulforhodamine B assay; outline: as §1
SK-OV-3 = experiment: Growth inhibition of human SKOV3 cells incubated for 48 hrs by sulforhodamine B assay; conditions: SK-OV-3, 48 h; outline: as §1
A498 = experiment: Growth inhibition of human A498 cells incubated for 48 hrs by sulforhodamine B assay; conditions: A498, 48 h; outline: as §1
RXF 393 = experiment: Growth inhibition of human RXF393 cells incubated for 48 hrs by sulforhodamine B assay; conditions: RXF 393, 48 h; outline: as §1
SN12C = experiment: Growth inhibition of human SN12C cells incubated for 48 hrs by sulforhodamine B assay; outline: as §1
UO-31 = experiment: Growth inhibition of human UO31 cells incubated for 48 hrs by sulforhodamine B assay; conditions: UO-31, 48 h; outline: as §2
MCF7 = experiment: Growth inhibition of human MCF7 cells incubated for 48 hrs by sulforhodamine B assay; conditions: MCF7, 48 h; outline: as §1
[1] = Cytotoxicity against human M9-ENL1 cells assessed as reduction in cell viability by trypan blue staining-based assay
Outline: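 M9-ENL1 AML cells (MLL-ENL-transduced human blood cells) plated at 10^6 cells/mL in alpha-MEM with 5% human plasma, 20% FBS, SCF, IL-3, IL-7 and FLT3. Drug diluted from DMSO stock into PBS, final DMSO ≤0.5%. After 24 h exposure, dead cells assessed by trypan blue and by flow cytometry (Annexin V/PI or Annexin V/7-AAD). Viability normalized to vehicle; EC50 from dose-response curves; triplicate.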

Compound: C=C1C(=O)O[C@@H]2[C@H]3O[C@]3(C)CC/C=C(/COC(=O)c3c[nH]c4ccccc34)CC[C@@H]12
- GI50 (CCRF-CEM): 0.05 µM
- GI50 (HL-60(TB)): 0.27 µM
- GI50 (K562): 0.27 µM
- GI50 (MOLT-4): 0.28 µM
- GI50 (RPMI-8226): 0.04 µM
- GI50 (A549): 1.5 µM
- GI50 (HOP-92): 0.16 µM
- GI50 (NCI-H226): 0.44 µM
- GI50 (NCI-H23): 1.63 µM
- GI50 (NCI-H322M): 1.85 µM
- GI50 (NCI-H460): 1.1 µM
- GI50 (HCC 2998): 0.32 µM
- GI50 (HCT-116): 0.19 µM
- GI50 (HCT-15): 0.25 µM
- GI50 (HT-29): 0.24 µM
- GI50 (KM12): 0.47 µM
- GI50 (SW-620): 0.23 µM
- GI50 (SF-268): 0.29 µM
- GI50 (SF-295): 1.94 µM
- GI50 (SF-539): 0.26 µM
- GI50 (SNB-19): 1.3 µM
- GI50 (U-251): 0.61 µM
- GI50 (LOX IMVI): 0.04 µM
- GI50 (Malme-3M): 0.32 µM
- GI50 (SK-MEL-28): 0.36 µM
- GI50 (UACC-257): 0.36 µM
- GI50 (UACC-62): 0.18 µM
- GI50 (OVCAR-5): 0.4 µM
- GI50 (OVCAR-8): 0.28 µM
- GI50 (NCI/ADR-RES): 0.39 µM
- GI50 (SK-OV-3): 2.24 µM
- GI50 (A498): 0.26 µM
- GI50 (RXF 393): 0.19 µM
- GI50 (SN12C): 0.23 µM
- GI50 (UO-31): 0.16 µM
- GI50 (MCF7): 0.26 µM
- EC50 [1]: 1.9 µM

Compound: C=C1C(=O)O[C@@H]2[C@H]3O[C@]3(C)CC/C=C(/COC(=O)c3cc4ccccc4o3)CC[C@@H]12
- GI50 (CCRF-CEM): 0.33 µM
- GI50 (HL-60(TB)): 1.22 µM
- GI50 (K562): 1.15 µM
- GI50 (MOLT-4): 1.77 µM
- GI50 (RPMI-8226): 0.71 µM
- GI50 (A549): 2.91 µM
- GI50 (HOP-92): 1.44 µM
- GI50 (NCI-H226): 1.74 µM
- GI50 (NCI-H23): 1.98 µM
- GI50 (NCI-H322M): 5.52 µM
- GI50 (NCI-H460): 2 µM
- GI50 (HCC 2998): 2.47 µM
- GI50 (HCT-116): 0.32 µM
- GI50 (HCT-15): 1.07 µM
- GI50 (HT-29): 0.82 µM
- GI50 (KM12): 2.02 µM
- GI50 (SW-620): 0.66 µM
- GI50 (SF-268): 1.56 µM
- GI50 (SF-295): 5.9 µM
- GI50 (SF-539): 1.45 µM
- GI50 (SNB-19): 3.16 µM
- GI50 (U-251): 1.63 µM
- GI50 (LOX IMVI): 1.42 µM
- GI50 (Malme-3M): 1.66 µM
- GI50 (SK-MEL-28): 1.75 µM
- GI50 (UACC-257): 1.52 µM
- GI50 (UACC-62): 1.68 µM
- GI50 (OVCAR-5): 1.88 µM
- GI50 (OVCAR-8): 2.43 µM
- GI50 (NCI/ADR-RES): 2.59 µM
- GI50 (SK-OV-3): 16.7 µM
- GI50 (A498): 12.9 µM
- GI50 (RXF 393): 1.43 µM
- GI50 (SN12C): 1.78 µM
- GI50 (UO-31): 1.46 µM
- GI50 (MCF7): 0.39 µM
- EC50 [1]: 2.9 µM

Compound: C=C1C(=O)O[C@@H]2[C@H]3O[C@]3(C)CC/C=C(/COC(=O)c3cc4ccccc4[nH]3)CC[C@@H]12
- GI50 (CCRF-CEM): 0.28 µM
- GI50 (HL-60(TB)): 0.54 µM
- GI50 (K562): 0.32 µM
- GI50 (MOLT-4): 1.51 µM
- GI50 (RPMI-8226): 0.26 µM
- GI50 (A549): 2.06 µM
- GI50 (HOP-92): 0.48 µM
- GI50 (NCI-H226): 1.47 µM
- GI50 (NCI-H23): 1.69 µM
- GI50 (NCI-H322M): 1.68 µM
- GI50 (NCI-H460): 1.73 µM
- GI50 (HCC 2998): 2.14 µM
- GI50 (HCT-116): 0.19 µM
- GI50 (HCT-15): 0.21 µM
- GI50 (HT-29): 0.27 µM
- GI50 (KM12): 2.05 µM
- GI50 (SW-620): 0.25 µM
- GI50 (SF-268): 1.59 µM
- GI50 (SF-295): 1.71 µM
- GI50 (SF-539): 1.32 µM
- GI50 (SNB-19): 1.6 µM
- GI50 (U-251): 1.89 µM
- GI50 (LOX IMVI): 0.18 µM
- GI50 (Malme-3M): 1.56 µM
- GI50 (SK-MEL-28): 1.29 µM
- GI50 (UACC-257): 1.61 µM
- GI50 (UACC-62): 1.47 µM
- GI50 (OVCAR-5): 1.14 µM
- GI50 (OVCAR-8): 1.99 µM
- GI50 (NCI/ADR-RES): 2.2 µM
- GI50 (SK-OV-3): 1.65 µM
- GI50 (A498): 1.74 µM
- GI50 (RXF 393): 1.07 µM
- GI50 (SN12C): 1.74 µM
- GI50 (UO-31): 0.88 µM
- GI50 (MCF7): 0.3 µM
- EC50 [1]: 1.1 µM

From ChEMBL document CHEMBL4138104, “Indole carboxylic acid esters of melampomagnolide B are potent anticancer agents against both hematological and solid tumor cells” (Eur J Med Chem, 2017)
